pEC50, pIC50: −log10 of the molar value.
How the values were obtained:
[1] = target: Transient receptor potential cation channel subfamily V member 4 (Rattus norvegicus, UniProt Q9ERZ8); assay: Agonist activity at recombinant rat TRPV4 expressed in HEK293 cells assessed as increase in intracellular calcium level by Fluo4-AM probe based fluorescence assay; type: cell-based
Summary of the method: (§1)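 HEK-293 cells stably expressing the channel, selected with G-418 (600 μg mL−1) and grown in MEM with 10% FBS and 2 mM glutamine at 37 °C, 5% CO2. Cells were loaded 1 h at room temperature in the dark with Fluo-4 AM (4 μM). Cells were washed and suspended in Tyrode's buffer pH 7.4, and fluorescence was read at 25 °C (ex 488/em 516 nm).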

[2] = target: Transient receptor potential cation channel subfamily V member 1 (Homo sapiens, UniProt Q8NER1); assay: Agonist activity at human TRPV1 expressed in HEK293 cells assessed as increase in intracellular calcium level by Fluo4-AM probe based fluorescence assay; type: cell-based; summary of the method: as §1
Sequence of Transient receptor potential cation channel subfamily V member 1 (Q8NER1 whole entry): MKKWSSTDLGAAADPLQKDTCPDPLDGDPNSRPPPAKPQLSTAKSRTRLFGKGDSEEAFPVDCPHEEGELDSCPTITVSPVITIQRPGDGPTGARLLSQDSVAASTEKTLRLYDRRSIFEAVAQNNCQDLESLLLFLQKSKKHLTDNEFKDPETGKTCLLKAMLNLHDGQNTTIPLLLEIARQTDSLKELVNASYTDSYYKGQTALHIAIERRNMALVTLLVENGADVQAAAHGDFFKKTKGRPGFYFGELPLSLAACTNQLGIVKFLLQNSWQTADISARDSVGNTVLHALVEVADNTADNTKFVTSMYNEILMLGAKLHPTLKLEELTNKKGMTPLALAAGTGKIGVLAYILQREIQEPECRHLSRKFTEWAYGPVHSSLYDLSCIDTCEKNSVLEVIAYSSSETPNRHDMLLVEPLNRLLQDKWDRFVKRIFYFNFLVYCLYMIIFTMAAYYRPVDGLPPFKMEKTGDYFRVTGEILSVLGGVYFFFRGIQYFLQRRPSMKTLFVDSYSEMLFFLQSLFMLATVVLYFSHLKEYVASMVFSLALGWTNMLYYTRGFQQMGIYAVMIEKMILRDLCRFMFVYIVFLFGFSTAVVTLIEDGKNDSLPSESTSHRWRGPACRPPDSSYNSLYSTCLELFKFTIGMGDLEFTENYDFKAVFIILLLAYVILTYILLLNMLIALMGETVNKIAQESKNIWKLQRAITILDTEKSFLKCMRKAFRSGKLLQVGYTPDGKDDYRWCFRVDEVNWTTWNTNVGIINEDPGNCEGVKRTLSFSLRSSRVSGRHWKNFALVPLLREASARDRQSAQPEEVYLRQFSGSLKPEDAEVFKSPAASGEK

[3] = target: T1, Transient receptor potential cation channel subfamily V member 2 (Rattus norvegicus, UniProt Q9WUD2); assay: Agonist activity at recombinant rat TRPV2 expressed in HEK293 cells assessed as increase in intracellular calcium level by Fluo4-AM probe based fluorescence assay; type: cell-based; summary of the method: as §1
T1 sequence (Q9WUD2 whole entry): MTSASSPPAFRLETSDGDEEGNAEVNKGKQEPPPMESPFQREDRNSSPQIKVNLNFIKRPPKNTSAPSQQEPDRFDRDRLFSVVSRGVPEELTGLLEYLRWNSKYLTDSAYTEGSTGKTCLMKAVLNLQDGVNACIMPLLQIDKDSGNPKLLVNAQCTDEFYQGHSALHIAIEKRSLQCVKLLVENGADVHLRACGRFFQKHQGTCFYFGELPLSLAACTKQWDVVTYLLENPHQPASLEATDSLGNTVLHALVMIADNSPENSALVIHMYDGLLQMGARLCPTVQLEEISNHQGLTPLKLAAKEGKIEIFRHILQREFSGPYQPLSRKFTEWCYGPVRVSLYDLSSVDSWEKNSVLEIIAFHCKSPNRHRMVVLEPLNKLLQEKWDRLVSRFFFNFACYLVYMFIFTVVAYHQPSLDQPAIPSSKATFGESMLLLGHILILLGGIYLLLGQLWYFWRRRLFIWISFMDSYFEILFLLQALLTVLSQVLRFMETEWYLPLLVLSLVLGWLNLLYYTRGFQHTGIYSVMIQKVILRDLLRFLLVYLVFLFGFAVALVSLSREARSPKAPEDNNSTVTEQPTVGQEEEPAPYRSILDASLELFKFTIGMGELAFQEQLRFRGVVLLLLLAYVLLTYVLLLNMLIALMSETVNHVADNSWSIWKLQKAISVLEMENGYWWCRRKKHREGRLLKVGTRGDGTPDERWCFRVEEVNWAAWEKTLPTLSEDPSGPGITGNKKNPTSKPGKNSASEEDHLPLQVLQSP

[4] = target: Transient receptor potential cation channel subfamily M member 8 (Rattus norvegicus, UniProt Q8R455); assay: Antagonist activity at recombinant rat TRPM8 expressed in HEK293 cells assessed as inhibition of icilin-induced intracellular calcium level incubated for 5 mins followed by agonist stimulation by Fluo4-AM probe based fluorescence assay; type: cell-based
Sequence of Transient receptor potential cation channel subfamily M member 8 (Q8R455 whole entry): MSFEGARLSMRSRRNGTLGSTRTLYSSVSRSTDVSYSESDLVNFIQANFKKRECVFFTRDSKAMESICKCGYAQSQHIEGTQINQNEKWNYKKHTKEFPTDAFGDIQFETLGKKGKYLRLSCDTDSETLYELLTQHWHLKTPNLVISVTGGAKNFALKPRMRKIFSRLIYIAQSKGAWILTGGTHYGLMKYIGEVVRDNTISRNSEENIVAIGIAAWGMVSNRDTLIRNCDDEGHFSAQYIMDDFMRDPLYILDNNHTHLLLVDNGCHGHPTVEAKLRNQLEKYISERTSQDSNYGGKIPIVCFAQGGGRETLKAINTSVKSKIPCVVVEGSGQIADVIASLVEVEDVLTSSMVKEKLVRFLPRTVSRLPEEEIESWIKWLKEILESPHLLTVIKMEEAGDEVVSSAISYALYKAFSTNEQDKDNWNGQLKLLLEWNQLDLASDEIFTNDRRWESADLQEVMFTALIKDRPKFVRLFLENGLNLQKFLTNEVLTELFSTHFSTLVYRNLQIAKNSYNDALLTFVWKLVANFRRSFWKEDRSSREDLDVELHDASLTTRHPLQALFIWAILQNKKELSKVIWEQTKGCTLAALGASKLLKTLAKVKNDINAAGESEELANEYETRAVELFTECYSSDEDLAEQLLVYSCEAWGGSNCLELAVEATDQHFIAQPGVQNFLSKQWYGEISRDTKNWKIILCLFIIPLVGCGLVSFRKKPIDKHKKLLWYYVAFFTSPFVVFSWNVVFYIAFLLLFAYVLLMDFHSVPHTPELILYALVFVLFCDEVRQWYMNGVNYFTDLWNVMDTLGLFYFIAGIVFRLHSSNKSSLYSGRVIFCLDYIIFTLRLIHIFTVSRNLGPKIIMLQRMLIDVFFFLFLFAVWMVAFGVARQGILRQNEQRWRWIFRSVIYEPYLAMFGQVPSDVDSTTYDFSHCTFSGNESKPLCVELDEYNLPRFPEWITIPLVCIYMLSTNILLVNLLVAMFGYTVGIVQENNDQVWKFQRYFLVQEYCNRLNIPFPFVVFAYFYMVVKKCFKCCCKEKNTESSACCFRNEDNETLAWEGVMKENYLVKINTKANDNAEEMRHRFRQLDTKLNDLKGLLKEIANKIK
Summary of the method: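 Rat TRPM8 HEK-293 cells were loaded with Fluo-4 AM and suspended in Tyrode's buffer pH 7.4. Compound was added 5 min before icilin (0.25 μM), and [Ca2+]i was read at 22 °C on a Peltier system. IC50 for half-maximal inhibition of the agonist response was taken from sigmoidal fits.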

Cannabinoid receptor 1 = Cannabinoid receptor 1 (Homo sapiens, UniProt P21554); assay: Displacement of 3H-CP-55940 from recombinant full length human CB1 receptor expressed in HEK293 cell membranes after 90 mins by topcount scintillation counting analysis
Sequence of Cannabinoid receptor 1 (P21554 whole entry): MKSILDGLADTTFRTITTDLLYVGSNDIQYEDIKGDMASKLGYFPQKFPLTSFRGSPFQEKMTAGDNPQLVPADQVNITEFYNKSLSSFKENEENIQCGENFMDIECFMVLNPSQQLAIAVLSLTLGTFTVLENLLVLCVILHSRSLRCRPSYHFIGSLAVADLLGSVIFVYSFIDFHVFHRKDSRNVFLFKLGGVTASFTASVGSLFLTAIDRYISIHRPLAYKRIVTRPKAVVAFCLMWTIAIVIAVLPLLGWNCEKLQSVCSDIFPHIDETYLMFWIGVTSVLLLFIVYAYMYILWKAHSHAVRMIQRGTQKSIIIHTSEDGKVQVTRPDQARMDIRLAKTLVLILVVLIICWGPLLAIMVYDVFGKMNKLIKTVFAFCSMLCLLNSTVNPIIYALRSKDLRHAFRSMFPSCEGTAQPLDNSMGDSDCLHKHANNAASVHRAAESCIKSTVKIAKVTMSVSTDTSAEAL

[5] = target: T2, Transient receptor potential cation channel, subfamily V, member 3 (Rattus norvegicus, UniProt E9PU00); assay: Agonist activity at recombinant rat TRPV3 expressed in HEK293 cells assessed as increase in intracellular calcium level by Fluo4-AM probe based fluorescence assay; type: cell-based; summary of the method: as §1
T2 sequence (E9PU00 whole entry): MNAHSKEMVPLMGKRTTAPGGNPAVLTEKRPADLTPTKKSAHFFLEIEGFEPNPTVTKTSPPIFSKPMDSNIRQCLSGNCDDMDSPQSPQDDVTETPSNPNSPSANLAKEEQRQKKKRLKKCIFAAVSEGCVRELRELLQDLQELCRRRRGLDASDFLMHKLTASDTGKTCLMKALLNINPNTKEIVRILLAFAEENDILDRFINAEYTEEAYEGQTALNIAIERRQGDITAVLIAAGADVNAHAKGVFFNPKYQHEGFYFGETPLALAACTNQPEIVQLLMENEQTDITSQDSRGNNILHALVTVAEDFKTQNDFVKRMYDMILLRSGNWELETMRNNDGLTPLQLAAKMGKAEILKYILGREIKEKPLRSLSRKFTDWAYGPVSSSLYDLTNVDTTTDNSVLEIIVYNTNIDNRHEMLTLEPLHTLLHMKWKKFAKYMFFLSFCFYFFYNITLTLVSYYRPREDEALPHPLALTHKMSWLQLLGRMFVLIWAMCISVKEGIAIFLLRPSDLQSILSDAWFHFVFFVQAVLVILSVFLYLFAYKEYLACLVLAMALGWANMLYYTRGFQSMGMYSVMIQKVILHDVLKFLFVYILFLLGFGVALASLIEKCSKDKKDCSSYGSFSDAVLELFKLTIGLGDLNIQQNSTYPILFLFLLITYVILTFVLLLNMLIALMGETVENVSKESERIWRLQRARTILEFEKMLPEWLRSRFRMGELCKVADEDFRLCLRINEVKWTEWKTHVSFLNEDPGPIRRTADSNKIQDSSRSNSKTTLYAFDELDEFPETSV

[6] = target: Transient receptor potential cation channel subfamily A member 1 (Rattus norvegicus, UniProt Q6RI86); assay: Agonist activity at recombinant rat TRPA1 expressed in HEK293 cells assessed as increase in intracellular calcium level by Fluo4-AM probe based fluorescence assay; type: cell-based; summary of the method: as §1
Sequence of Transient receptor potential cation channel subfamily A member 1 (Q6RI86 whole entry): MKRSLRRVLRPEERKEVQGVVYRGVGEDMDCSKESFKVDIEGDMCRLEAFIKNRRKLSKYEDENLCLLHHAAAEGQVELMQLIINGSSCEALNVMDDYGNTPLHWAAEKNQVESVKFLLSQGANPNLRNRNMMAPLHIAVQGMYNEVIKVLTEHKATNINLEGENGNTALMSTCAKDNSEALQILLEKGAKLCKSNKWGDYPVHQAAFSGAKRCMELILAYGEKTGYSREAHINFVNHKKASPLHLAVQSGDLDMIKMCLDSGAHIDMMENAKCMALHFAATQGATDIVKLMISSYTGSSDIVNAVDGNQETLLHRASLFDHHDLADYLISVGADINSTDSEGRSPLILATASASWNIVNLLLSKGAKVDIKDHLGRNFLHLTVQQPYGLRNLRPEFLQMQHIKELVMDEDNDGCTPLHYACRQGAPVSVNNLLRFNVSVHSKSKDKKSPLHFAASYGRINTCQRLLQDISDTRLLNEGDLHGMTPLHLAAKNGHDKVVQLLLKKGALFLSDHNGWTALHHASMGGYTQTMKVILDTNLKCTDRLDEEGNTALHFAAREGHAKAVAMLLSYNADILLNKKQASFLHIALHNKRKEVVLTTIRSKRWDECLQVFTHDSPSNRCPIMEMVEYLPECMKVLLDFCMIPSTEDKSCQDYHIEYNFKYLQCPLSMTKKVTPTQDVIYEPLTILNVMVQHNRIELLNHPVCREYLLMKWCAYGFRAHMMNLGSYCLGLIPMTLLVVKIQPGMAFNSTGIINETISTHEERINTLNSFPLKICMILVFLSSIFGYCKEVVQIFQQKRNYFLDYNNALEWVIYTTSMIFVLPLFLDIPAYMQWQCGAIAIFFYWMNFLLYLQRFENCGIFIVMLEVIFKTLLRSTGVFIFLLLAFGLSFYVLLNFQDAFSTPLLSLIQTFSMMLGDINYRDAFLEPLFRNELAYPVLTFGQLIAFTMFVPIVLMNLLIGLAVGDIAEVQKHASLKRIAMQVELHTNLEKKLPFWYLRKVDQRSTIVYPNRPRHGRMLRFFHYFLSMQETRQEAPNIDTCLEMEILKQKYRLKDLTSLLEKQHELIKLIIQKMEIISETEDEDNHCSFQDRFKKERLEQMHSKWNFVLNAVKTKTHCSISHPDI

Cannabinoid receptor 2 = Cannabinoid receptor 2 (Homo sapiens, UniProt P34972); assay: Displacement of 3H-CP-55940 from recombinant full length human CB2 receptor expressed in HEK293 cell membranes after 90 mins by topcount scintillation counting analysis
Sequence of Cannabinoid receptor 2 (P34972 whole entry): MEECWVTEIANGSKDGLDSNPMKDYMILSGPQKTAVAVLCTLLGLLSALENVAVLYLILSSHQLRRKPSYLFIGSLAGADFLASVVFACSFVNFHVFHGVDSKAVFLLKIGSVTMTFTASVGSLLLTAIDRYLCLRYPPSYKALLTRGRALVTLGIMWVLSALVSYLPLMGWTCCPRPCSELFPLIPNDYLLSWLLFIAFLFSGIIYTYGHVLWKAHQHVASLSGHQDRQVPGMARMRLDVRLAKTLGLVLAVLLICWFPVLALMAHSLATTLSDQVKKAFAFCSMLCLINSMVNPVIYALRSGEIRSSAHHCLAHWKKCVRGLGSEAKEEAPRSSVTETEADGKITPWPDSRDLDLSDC

Sequence of Transient receptor potential cation channel subfamily V member 4 (Q9ERZ8 whole entry): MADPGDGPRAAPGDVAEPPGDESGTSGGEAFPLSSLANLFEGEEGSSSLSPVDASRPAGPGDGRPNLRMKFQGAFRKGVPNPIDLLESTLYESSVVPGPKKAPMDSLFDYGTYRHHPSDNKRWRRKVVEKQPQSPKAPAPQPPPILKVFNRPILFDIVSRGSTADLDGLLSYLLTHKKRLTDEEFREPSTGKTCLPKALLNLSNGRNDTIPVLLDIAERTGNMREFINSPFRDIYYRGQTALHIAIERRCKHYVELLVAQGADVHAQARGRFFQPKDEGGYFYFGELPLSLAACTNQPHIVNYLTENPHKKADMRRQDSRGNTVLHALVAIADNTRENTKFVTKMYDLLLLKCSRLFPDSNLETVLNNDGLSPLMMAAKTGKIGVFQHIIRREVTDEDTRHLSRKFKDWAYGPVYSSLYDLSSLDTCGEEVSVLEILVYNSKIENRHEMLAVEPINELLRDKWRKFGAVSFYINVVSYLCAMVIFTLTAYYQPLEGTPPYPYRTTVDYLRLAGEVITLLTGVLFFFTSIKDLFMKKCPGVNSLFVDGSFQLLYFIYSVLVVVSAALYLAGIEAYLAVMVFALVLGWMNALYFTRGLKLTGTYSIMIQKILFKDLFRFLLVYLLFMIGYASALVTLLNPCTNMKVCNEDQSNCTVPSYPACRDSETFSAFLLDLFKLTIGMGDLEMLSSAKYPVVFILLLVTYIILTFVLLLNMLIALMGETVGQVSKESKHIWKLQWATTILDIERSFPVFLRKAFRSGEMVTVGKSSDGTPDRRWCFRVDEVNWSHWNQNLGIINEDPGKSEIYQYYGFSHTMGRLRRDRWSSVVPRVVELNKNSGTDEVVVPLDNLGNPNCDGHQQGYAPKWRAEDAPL

Row | Compound | pEC50 [1] | pEC50 [2] | pEC50 [3] | pIC50 [4] | pEC50 (Cannabinoid receptor 1) | pEC50 [5] | pEC50 [6] | pEC50 (Cannabinoid receptor 2)
1 | CCCc1cc(O)c2c(c1)OC(C)(C)c1ccc(C)cc1-2 | 5.14 | 5.18 | 5.51 | 6.30 | 6.25 | 5.46 | 6.70 | 5.32
2 | CCCCCc1cc(O)c2c(c1)OC(C)(C)c1ccc(C)cc1-2 [CANNABINOL] | 4.79 | 5.21 | 4.72 | 6.68 | 7.12 | 5.28 | 6.74 | 7.14

From ChEMBL document CHEMBL4138251, “Iodine-Promoted Aromatization of p-Menthane-Type Phytocannabinoids” (J Nat Prod, 2018)
